Activity calls are given as the source filed them. No cut-off for these calls is given here.
Experiments:
[1] = organism: Rattus norvegicus; experiment: Selectivity index, ratio of Ki for displacement of [3H][Ile5,6]deltorphin II from delta opioid receptor in rat brain membranes to Ki for displacement of [3H]DAMGO from mu opioid receptor in rat brain membranes; format: cell membranes
Outline: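 Rat brain membranes (cerebella removed; 0.3–0.5 mg protein) in 50 mM Tris-HCl, pH 7.4, were incubated 45 min at 35 °C with 1 nM [3H]DAMGO (MOR) or 0.5 nM [3H][Ile5,6]deltorphin II (DOR) plus varied test concentrations. Nonspecific binding was set with 10 μM naloxone. Samples were GF/C filtered, washed and scintillation counted. Ki was obtained by Cheng–Prusoff; duplicates, 3–4 experiments.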

[2] = Selectivity index, ratio of Ki for displacement of [3H]U69,593 from kappa opioid receptor in guinea-pig brain membranes to Ki for displacement of [3H]DAMGO from mu opioid receptor in rat brain membranes; format: cell membranes
Outline: (§1)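 Guinea-pig brain membranes (0.3–0.5 mg protein) in 50 mM Tris-HCl, pH 7.4, were incubated with 1 nM [3H]U69,593 for 30 min at 30 °C, with 10 μM naloxone defining nonspecific binding. MOR was measured on rat brain membranes with 1 nM [3H]DAMGO for 45 min at 35 °C. Samples were filtered and scintillation counted, and Ki was obtained by Cheng–Prusoff; duplicates, 3–4 experiments.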

[3] = target: Delta-type opioid receptor (Homo sapiens) (UniProt P41143); experiment: Displacement of [3H]diprenorphine from human DOR expressed in CHO cell membranes incubated for 60 mins liquid scintillation counting assay; settings: Cell membrane, filed as agonist
Delta-type opioid receptor (Homo sapiens), sequence (P41143 whole entry): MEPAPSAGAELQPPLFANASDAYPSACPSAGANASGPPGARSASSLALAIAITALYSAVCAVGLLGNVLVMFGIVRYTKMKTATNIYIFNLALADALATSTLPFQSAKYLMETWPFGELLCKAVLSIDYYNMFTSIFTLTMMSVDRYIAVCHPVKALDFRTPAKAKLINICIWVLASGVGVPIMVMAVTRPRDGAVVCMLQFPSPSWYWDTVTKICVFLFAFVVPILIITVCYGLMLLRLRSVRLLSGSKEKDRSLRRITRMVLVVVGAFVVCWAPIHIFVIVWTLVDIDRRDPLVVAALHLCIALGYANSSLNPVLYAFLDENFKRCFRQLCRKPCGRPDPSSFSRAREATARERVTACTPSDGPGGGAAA
Outline: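 Membranes from CHO cells expressing human DOR (15–20 μg) in 50 mM Tris-HCl, pH 7.4, were incubated with 0.2 nM [3H]diprenorphine and varied test concentrations for 60 min at 25 °C. Nonspecific binding was set with 1–10 μM unlabeled diprenorphine. Samples were GF/C filtered and scintillation counted.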

[4] = target: Mu-type opioid receptor (Homo sapiens) (UniProt P35372); experiment: Agonist activity at human MOR expressed in CHO cell membranes incubated for 60 mins scintillation counting assay relative to DAMGO; settings: Cell membrane
Mu-type opioid receptor (Homo sapiens), sequence (P35372 whole entry): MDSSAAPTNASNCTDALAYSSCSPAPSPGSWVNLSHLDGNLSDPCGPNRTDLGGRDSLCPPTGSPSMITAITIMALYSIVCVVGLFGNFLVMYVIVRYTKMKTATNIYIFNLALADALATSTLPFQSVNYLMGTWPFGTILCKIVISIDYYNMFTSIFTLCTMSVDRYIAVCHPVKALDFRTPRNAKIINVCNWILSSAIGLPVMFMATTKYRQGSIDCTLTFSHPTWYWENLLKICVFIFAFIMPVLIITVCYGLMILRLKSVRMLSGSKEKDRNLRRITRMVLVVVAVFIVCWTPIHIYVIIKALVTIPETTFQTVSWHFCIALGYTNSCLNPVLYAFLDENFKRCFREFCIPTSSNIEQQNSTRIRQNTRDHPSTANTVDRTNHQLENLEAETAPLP
Outline: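 CHO-hMOR or CHO-hKOR membranes (5–10 μg) were incubated 60 min at 25 °C in HEPES/MgCl2/NaCl buffer, pH 7.4, with 0.05 nM [35S]GTPγS, 10 μM GDP and varied test concentrations. Nonspecific binding was set with 10 μM GTPγS. Samples were filtered and scintillation counted. % stimulation was taken from concentration–response curves relative to the full agonist (DAMGO for MOR, U69,593 for KOR). Duplicates, 3–4 experiments.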

[5] = test system: Mus musculus; experiment: Antinociceptive activity in sc dosed CD1 mouse assessed as inhibition of the writhing response after 30 mins post dose by acetic acid-induced writhing assay; format: functional; settings: 0.5 h
[6] = test system: Mus musculus; experiment: Antinociceptive activity in CD1 mouse assessed as inhibition of the writhing response at 50 ug/kg, sc and co-administered with 1 mg/kg naloxone methiodide and measured after 30 mins post dose by acetic acid-induced writhing assay; format: functional, organism-based; settings: dose 50.0 µg/kg
Outline: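 Male CD1 mice (30–35 g) received the agonist sc in saline (10 μL/g) together with sc naloxone methiodide 1 mg/kg. At 25 min, 0.6% acetic acid was given ip, and writhes were counted over a 10 min observation period (30 min post-dose). Results were expressed as mean writhes versus saline control and agonist-alone groups; n = 6–7 mice per group; ANOVA with Tukey post hoc.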

[7] = target: Kappa-type opioid receptor (Cavia porcellus, UniProt P41144); experiment: Displacement of [3H]U69,593 from kappa opioid receptor in guinea-pig brain membranes incubated for 30 mins by liquid scintillation counting method; format: cell membranes, Membrane; outline: as §1
Kappa-type opioid receptor, sequence (P41144 whole entry): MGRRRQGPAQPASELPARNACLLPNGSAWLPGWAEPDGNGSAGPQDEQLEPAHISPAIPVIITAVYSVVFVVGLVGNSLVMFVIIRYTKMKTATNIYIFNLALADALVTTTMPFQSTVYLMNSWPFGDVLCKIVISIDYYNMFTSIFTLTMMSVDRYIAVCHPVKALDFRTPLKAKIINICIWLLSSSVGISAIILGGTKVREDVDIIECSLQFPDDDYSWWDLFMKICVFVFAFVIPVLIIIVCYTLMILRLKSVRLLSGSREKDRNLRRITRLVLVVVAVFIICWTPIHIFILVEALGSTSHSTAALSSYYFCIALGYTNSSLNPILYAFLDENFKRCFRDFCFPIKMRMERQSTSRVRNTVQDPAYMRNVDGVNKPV

Row | Compound | Ratio Ki [1] | Ratio Ki [2] | Activity [3] | Activity ([4]; filed as agonist) | Activity ([4]; filed as partial agonist) | ED50 [5] | Activity [6] | Ki [7]
1 | CO[C@@]12CC[C@H](N[C@@H](CO)C(=O)O)[C@@H]3Oc4c(O)ccc5c4[C@@]31CCN(C)[C@@H]2C5 | 2.4 | 89 | Active |  |  |  |  | 
2 | CO[C@@]12CC[C@@H](N[C@@H](CCC(=O)O)C(=O)O)[C@@H]3Oc4c(O)ccc5c4[C@@]31CCN(C)[C@@H]2C5 | 0.7 | 108 | Active |  |  |  |  | 
3 | CO[C@@]12CC[C@@H](N[C@H](C(=O)O)C(C)C)[C@@H]3Oc4c(O)ccc5c4[C@@]31CCN(C)[C@@H]2C5 | 1.2 | 100 | Active | 84% |  |  |  | 
4 | CO[C@@]12CC[C@H](N[C@H](C)C(=O)O)[C@@H]3Oc4c(O)ccc5c4[C@@]31CCN(C)[C@@H]2C5 |  |  | Active |  |  |  |  | 
5 | CO[C@@]12CC[C@H](N[C@@H](CCC(N)=O)C(=O)O)[C@@H]3Oc4c(O)ccc5c4[C@@]31CCN(C)[C@@H]2C5 | 1.6 | 108 | Active |  |  |  |  | 
6 | CO[C@@]12CC[C@H](N[C@H](C(=O)N[C@@H](Cc3ccc(O)cc3)C(=O)O)C(C)C)[C@@H]3Oc4c(O)ccc5c4[C@@]31CCN(C)[C@@H]2C5 | 1.5 | 84 | Active |  | 84% |  |  | 
7 | CO[C@@]12CC[C@H](N[C@H](C(=O)O)C3CCCCC3)[C@@H]3Oc4c(O)ccc5c4[C@@]31CCN(C)[C@@H]2C5 | 12 | 144 | Active |  |  |  |  | 
8 | CN1CC[C@]23c4c5ccc(O)c4O[C@H]2[C@H](NCC(=O)O)CC[C@@]3(OCCCc2ccccc2)[C@H]1C5 |  |  | Active |  |  |  |  | 
9 | CO[C@@]12CC[C@H](N[C@@H](Cc3c[nH]c4ccccc34)C(=O)O)[C@@H]3Oc4c(O)ccc5c4[C@@]31CCN(C)[C@@H]2C5 | 2.8 | 70 | Active |  |  |  |  | 
10 | CO[C@@]12CC[C@H](N[C@H](C(=O)O)C(C)C)[C@@H]3Oc4c(O)ccc5c4[C@@]31CCN(C)[C@@H]2C5 | 1.2 | 103 | Active |  |  |  |  | 
11 | CO[C@@]12CC[C@@H](N[C@@H](CO)C(=O)O)[C@@H]3Oc4c(O)ccc5c4[C@@]31CCN(C)[C@@H]2C5 | 2.5 | 71 | Active |  |  |  |  | 
12 | CO[C@@]12CC[C@@H](N[C@@H](C(=O)O)C(C)C)[C@@H]3Oc4c(O)ccc5c4[C@@]31CCN(C)[C@@H]2C5 | 1.6 | 156 | Active |  |  | 0.014 mg/kg |  | 
13 | CO[C@@]12CC[C@@H](N[C@H](C)C(=O)O)[C@@H]3Oc4c(O)ccc5c4[C@@]31CCN(C)[C@@H]2C5 |  |  | Active |  |  |  |  | 
14 | CO[C@@]12CC[C@@H](N[C@@H](CC(=O)O)C(=O)O)[C@@H]3Oc4c(O)ccc5c4[C@@]31CCN(C)[C@@H]2C5 | 6.6 | 103 | Active | 74% |  |  |  | 
15 | CC[C@H](N[C@H]1CC[C@@]2(OC)[C@H]3Cc4ccc(O)c5c4[C@@]2(CCN3C)[C@H]1O5)C(=O)O |  | 189 | Active |  |  | 0.0175 mg/kg |  | 
16 | CO[C@@]12CC[C@H](N[C@@H](CC(N)=O)C(=O)O)[C@@H]3Oc4c(O)ccc5c4[C@@]31CCN(C)[C@@H]2C5 | 2.9 | 63 | Active |  |  | 0.0152 mg/kg |  | 
17 | CO[C@@]12CC[C@@H](NCCC(=O)O)[C@@H]3Oc4c(O)ccc5c4[C@@]31CCN(C)[C@@H]2C5 | 13 | 69 | Active | 78% |  |  |  | 
18 | CO[C@@]12CC[C@H](N[C@H](Cc3ccccc3)C(=O)O)[C@@H]3Oc4c(O)ccc5c4[C@@]31CCN(C)[C@@H]2C5 | 6 | 125 | Active |  |  | 0.0181 mg/kg |  | 
19 | CO[C@@]12CC[C@@H](N[C@H](C(=O)O)C3CCCCC3)[C@@H]3Oc4c(O)ccc5c4[C@@]31CCN(C)[C@@H]2C5 | 0.8 | 71 | Active |  |  |  | inactive | 
20 | CO[C@@]12CC[C@H](NCC(=O)O)[C@@H]3Oc4c(O)ccc5c4[C@@]31CCN(C)[C@@H]2C5 |  |  | Active |  |  |  |  | 

Row | Compound | Ratio Ki [1] | Ratio Ki [2] | Activity [3] | Activity ([4]; filed as agonist) | Activity ([4]; filed as partial agonist) | ED50 [5] | Activity [6] | Ki [7]
21 | CO[C@@]12CC[C@H](NCCC(=O)O)[C@@H]3Oc4c(O)ccc5c4[C@@]31CCN(C)[C@@H]2C5 | 46 | 140 | Active |  |  |  |  | 
22 | CO[C@@]12CC[C@H](N[C@@H](Cc3ccc(O)cc3)C(=O)O)[C@@H]3Oc4c(O)ccc5c4[C@@]31CCN(C)[C@@H]2C5 | 2.6 | 48 | Active |  |  | 0.0146 mg/kg |  | 
23 | CO[C@@]12CCC(N[C@@H](CCC(=O)O)C(=O)O)[C@@H]3Oc4c(O)ccc5c4[C@@]31CCN(C)[C@@H]2C5 (single isomer, unassigned) | 6.2 | 60 | Active |  |  |  |  | 
24 | CN1CC[C@]23c4c5ccc(O)c4O[C@H]2[C@@H](O)C=C[C@H]3[C@H]1C5 [MORPHINE] |  |  |  |  |  | 0.437 mg/kg |  | 
25 | CC[C@H](N[C@@H]1CC[C@@]2(OC)[C@H]3Cc4ccc(O)c5c4[C@@]2(CCN3C)[C@H]1O5)C(=O)O | 0.7 | 110 | Active | 83% |  |  | inactive | 
26 | CO[C@@]12CC[C@@H](N[C@H](C(=O)N[C@@H](Cc3ccc(O)cc3)C(=O)O)C(C)C)[C@@H]3Oc4c(O)ccc5c4[C@@]31CCN(C)[C@@H]2C5 | 3.1 |  | Active |  | 73% |  |  | 
27 | CO[C@@]12CC[C@H](N[C@@H](CC(=O)O)C(=O)O)[C@@H]3Oc4c(O)ccc5c4[C@@]31CCN(C)[C@@H]2C5 | 11 | 37 | Active |  |  |  |  | 
28 | CO[C@@]12CC[C@H](N[C@@H](C)C(=O)O)[C@@H]3Oc4c(O)ccc5c4[C@@]31CCN(C)[C@@H]2C5 |  |  | Active |  |  | 0.016 mg/kg |  | 142 nM
29 | CN1CC[C@]23c4c5ccc(O)c4O[C@H]2[C@@H](NCC(=O)O)CC[C@@]3(OCCCc2ccccc2)[C@H]1C5 |  |  | Active |  |  |  |  | 
30 | CO[C@@]12CCC(=O)[C@@H]3Oc4c(O)ccc5c4[C@@]31CCN(C)[C@@H]2C5 |  |  | Active |  |  |  |  | 
31 | CO[C@@]12CC[C@@H](N[C@@H](Cc3ccc(O)cc3)C(=O)O)[C@@H]3Oc4c(O)ccc5c4[C@@]31CCN(C)[C@@H]2C5 | 1.2 | 58 | Active |  |  |  |  | 
32 | CO[C@@]12CC[C@@H](N[C@@H](CC(N)=O)C(=O)O)[C@@H]3Oc4c(O)ccc5c4[C@@]31CCN(C)[C@@H]2C5 | 1.8 | 82 | Active |  |  |  |  | 
33 | CO[C@@]12CC[C@H](NCCCC(=O)O)[C@@H]3Oc4c(O)ccc5c4[C@@]31CCN(C)[C@@H]2C5 | 16 | 59 | Active |  |  |  |  | 
34 | CO[C@@]12CC[C@@H](N[C@@H](CCC(N)=O)C(=O)O)[C@@H]3Oc4c(O)ccc5c4[C@@]31CCN(C)[C@@H]2C5 | 2 | 117 | Active |  |  |  |  | 
35 | CO[C@@]12CC[C@@H](N[C@H](Cc3ccccc3)C(=O)O)[C@@H]3Oc4c(O)ccc5c4[C@@]31CCN(C)[C@@H]2C5 | 0.9 | 109 | Active | 78% |  |  |  | 
36 | CO[C@@]12CC[C@H](N[C@@H](C(=O)O)C(C)C)[C@@H]3Oc4c(O)ccc5c4[C@@]31CCN(C)[C@@H]2C5 | 1.1 | 119 | Active |  |  |  |  | 
37 | CO[C@@]12CC[C@H](N[C@@H](CCCCN)C(=O)O)[C@@H]3Oc4c(O)ccc5c4[C@@]31CCN(C)[C@@H]2C5 | 6.7 | 66 | Active |  |  |  |  | 
38 | CO[C@@]12CC[C@@H](N[C@@H](CCCCN)C(=O)O)[C@@H]3Oc4c(O)ccc5c4[C@@]31CCN(C)[C@@H]2C5 | 6.3 | 64 | Active |  |  |  | inactive | 
39 | CO[C@@]12CC[C@@H](NCCCC(=O)O)[C@@H]3Oc4c(O)ccc5c4[C@@]31CCN(C)[C@@H]2C5 | 4.7 |  | Active |  |  |  |  | 
